Only some compounds are listed: those with a hit (about 4.1% of all), similar ones and a draw of the others.
Redox H2O2 prof: compounds producing H2O2 with reducing agent – biochemical, NIH compound library profiling, artefact control for MLSCN library redox annotation, primary screen | DTT-dependent redox cycling H2O2, phenol red/HRP absorbance; 100% = 100 µM peroxide control, 0% = buffer | activation, % at 10 µM | 200,000 tested, 0.03% active | AID 878;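 active = activation of at least 50% relative to the plate's high and low controls in the primary single-dose screen; inactive = activation below 50%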;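 also: compound incubated with DTT at 0.8 mM final as the reducing agent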
Cl transport mod: modulates chloride dependent transport by human KCC2; Q9H2X9; KCC2 cells, thallium flux FluoZin-2 fluorescence; B-score of Tl+ flux slope (higher = more flux/activation; lower = inhibition) at 10 µM; 190,000 tested, 2.2% active; AID 1456;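 active = thallium flux slope and its plate-corrected score both differing from the plate sample mean at a set confidence after two filtering rounds, in either direction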;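 also: slope of fluorescence scaled to starting intensity during 10 to 20 s after thallium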
Autophagy HCS: alters autophagy in cells. calls only at 10 µM (by protocol). AID 463193. 190,000 tested, 0.98% active. MEF GFP-LC3 puncta imaging; test concentration mostly 10 µM;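 active = percentage of spot-positive cells more than 3 SD above its plate mean, without a fluorescence outlier flag or 80% toxicity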;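 also: spot-positive cell cutoff set from DMSO-treated cells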
Dynein cargo inh: blocks dynein driven cargo transport along microtubules; 3617.4 mouse cells, GR-EGFP nuclear translocation imaging; test concentration mostly 20 µM; stimulated with dexamethasone, 1 µM; active compounds read low; z-score, hits read low; 220,000 tested, 0.47% active;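 active = plate z-score of nuclear minus cytoplasmic receptor signal below a set negative limit, without overly bright fluorescence or cell loss, cut at about -3.5 in these data, passing the limit was not always enough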;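 also: z-score of nuclear minus cytoplasmic ring GR-EGFP intensity difference per well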
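Buffer or medium: tet-free medium with charcoal-stripped serum / Also added: dexamethasone agonist, 1.0 µM final, for 30 min / Timing: induction 48 h, compound 1 h, agonist 30 min / Measured by: high-content fluorescence imaging after fixation / Read-out: nuclear-to-cytoplasmic GR-EGFP distribution per well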
ROMK primary: modulates human ROMK potassium channel activity | AID 1918 | P48048 | 130,000 tested, 2% active | B-score at 10 µM | Tet-inducible ROMK, thallium flux fluorescence; actives lie on both sides;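 active = signal ratio slope over the read window, or its plate-corrected B-score, at least 3 SD from the plate mean, either direction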;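 also: B-score of the F/F0 ratio slope over 7 to 12 s after thallium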
Target sequence (P48048 whole entry, looked up): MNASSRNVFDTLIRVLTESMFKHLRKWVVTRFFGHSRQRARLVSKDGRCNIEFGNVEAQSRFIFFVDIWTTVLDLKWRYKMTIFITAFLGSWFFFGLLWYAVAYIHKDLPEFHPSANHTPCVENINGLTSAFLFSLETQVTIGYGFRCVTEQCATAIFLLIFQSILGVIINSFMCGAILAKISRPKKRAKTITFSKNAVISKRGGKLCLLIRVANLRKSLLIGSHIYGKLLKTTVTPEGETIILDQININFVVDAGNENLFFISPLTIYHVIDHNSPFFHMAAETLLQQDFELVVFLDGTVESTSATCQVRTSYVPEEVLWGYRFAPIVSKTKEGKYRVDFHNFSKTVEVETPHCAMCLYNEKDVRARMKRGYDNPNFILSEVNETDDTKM
* hit, by the source's call; i = inactive; . = no result shown; + = active, no number.

SMILES | Redox H2O2 prof | Cl transport mod | Autophagy HCS | Dynein cargo inh | ROMK primary
N#CSCC(=O)c1cccc2ccccc12 | 0 | 12* | i | -2.4 | .
CC(Sc1nc(N)cc(=O)[nH]1)C(=O)Nc1sc2c(c1C#N)CCCC2 (stereo unspecified) | -1 | -0.98 | i | 0.27 | -0.33
O=C(CSc1nnnn1C1CCCCC1)Nc1ccccc1F | -1 | 1.3 | i | -0.024 | -1.6
Fc1ccccc1-c1ccc(/C=N/Nc2nc3ccccc3[nH]2)o1 | 0 | -0.21 | i | -0.64 | -0.24
NC(=O)CSc1nc2ccccc2n1Cc1ccccc1 | 0 | 0.72 | i | 0.15 | -1.5
O=C(Nc1nnc(-c2ccc(Cl)cc2)o1)C1=COCCO1 | -1 | 9.4* | i | 2.1 | -1
CCCCOC(=O)c1ccc(NC(=S)NC(=O)c2c(Cl)cnn2CC)cc1 | -4 | 23* | i | 0.2 | .
O=C(Nc1ccc2[nH]c(=S)sc2c1)c1ccccc1 | 0 | 44* | i | -0.36 | -0.046
CC(C)CCN1CCN(Cc2ccc(Oc3ncccn3)cc2)CC1CCO (stereo unspecified) | -1 | 0.33 | + | -0.42 | -0.00013
CCCCN(CC(=O)Nc1c(C)cccc1CC)C(=O)SCC | 0 | 0.066 | i | -0.16 | 0.002
COc1ccc(CNC(=O)CN2C(=O)C3C4C=CC(C4)C3C2=O)cc1 (stereo unspecified) | 0 | 0.11 | + | 1.1 | .
c1ccc(-c2csc(NNC3=NCCCCC3)n2)cc1 | 0 | -1.7 | i | -0.11 | -0.11
CC1CCCCC1n1c(=S)[nH]c2ccccc2c1=O (stereo unspecified) | 0 | 187* | i | -0.84 | .
Cc1cccc(C(=O)N2CCC(Cc3ccccc3)CC2)c1[N+](=O)[O-] | 0 | -4.2* | i | -0.097 | -1.7
O=C(NC(=S)N1CCc2ccccc21)c1ccccc1Br | 1 | 60* | i | 0.048 | .
Cc1cc(C)c(S(=O)(=O)Cc2ccccc2)c(=O)[nH]1 | 1 | 0.46 | i | 1.1 | 0.013
CN(C)C(=S)c1ccc(N(C)C)cc1 | 0 | 0.14 | i | 0.52 | .
Cn1c(-c2c(N)n(-c3ccccc3)c3nc4ccccc4nc23)nc2ccccc21 | 1 | -0.75 | + | -0.08 | .
COc1ccc(-c2nc3ccccc3nc2-c2ccccc2)cc1 | -1 | -0.13 | i | 0.46 | -1.6
Cc1c([N+](=O)[O-])cc(C(=O)Oc2cccc(C(=S)N3CCOCC3)c2)cc1[N+](=O)[O-] | 0 | 0.085 | i | -1.1 | 0.031
Cc1nnsc1C(=O)NNc1c(Cl)cccc1Cl | . | 1.1 | . | -0.49 | .
CCN(CC)CCn1c2ccccc2c2cnc(N)c(C#N)c21 | 0 | -0.58 | + | -0.17 | .
COc1cc(NC(=S)NCCN2CCOCC2)cc(OC)c1 | 0 | 0.94 | + | 2.2 | 0.83
CC(C)(C)C(=O)Cn1ncc(N2CCOCC2)c(Br)c1=O | -1 | 0.15 | i | -0.9 | 0.7
CCOC(=O)c1cc2c(N)c(C(=O)c3cc(C#N)c(SC)nc3C)sc2nc1C | 4 | 0.99 | + | -0.54 | .
SMILES | Redox H2O2 prof | Cl transport mod | Autophagy HCS | Dynein cargo inh | ROMK primary
COc1ccc(/C=N/NC(=S)Nc2cc(C(F)(F)F)ccc2Cl)cc1 | . | 0.17 | . | -0.48 | .
O=C(N/N=C/c1ccc[nH]1)c1ccc2c(c1)OCO2 | -2 | -0.87 | i | -0.87 | 0.57
Nc1cccc(C(=O)OCC(=O)Nc2cccc3c2C(=O)c2ccccc2C3=O)c1 | . | 0.27 | + | 0.065 | -0.092
Cc1cc(N2C(=O)C(O)=C(C(=O)c3ccc(C)o3)C2c2cccs2)no1 (stereo unspecified) | 4 | -3* | i | 0.17 | .
COc1ccc(OC)c(-c2cnc(OC(C)(C)C)nc2OC(C)(C)C)c1 | 0 | -0.92 | i | -0.04 | 2.3
CSc1ccc(-c2nc(CN3CCCCC3c3cccnc3)c(C)o2)cc1 (stereo unspecified) | -1 | . | i | -0.85 | .
CCOC(=O)C1=c2/c(=C/c3ccccc3OC)c(N)c(C#N)n2C(=O)C(c2ccccc2OC)S1 (stereo unspecified) | 1 | . | + | 0.11 | 0.77
CCOC(=O)c1ccc(N2C(=O)CC(N3CCC(C(N)=O)(N4CCCCC4)CC3)C2=O)cc1 (stereo unspecified) | 0 | . | + | -1.5 | .
CS(=O)(=O)c1ccc2nc(NC(=O)c3ccc(N4C(=O)CCC4=O)cc3)sc2c1 | . | 0.067 | . | 0.53 | .

Compound activity from PubChem BioAssay.
